# Source: PubChem (several laboratories)
# The list is not random: actives were taken first. Their share in the collection is about 2.9%.
# T cruzi repl: T. cruzi replication inhibition. T. cruzi beta-gal in NIH3T3, luminescence, 90 h. 300,000 tested, 1.4% active. AID 1885. inhibition, % (concentration not given with the values);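 active = mean inhibition across valid replicates above about 55%, limit read from the data; inconclusive = mean below that limit but half or more replicates reach it; inactive = mean below it, under half of replicates reach it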;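 note: signal also drops with host cell toxicity which is not excluded here; higher percent means less beta-gal luminescence so fewer parasites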
#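 Assay system: NIH/3T3 fibroblasts plus reporter T. cruzi. Amount: NIH/3T3 cells, 5,000 per well. Buffer or medium: DMEM, 2% fetal bovine serum. Doses: compound pinned at 50 nL/well, DMSO. Schedule: ≥90 h infection period, 3 h prior cell attachment. Signal: luminescent β-galactosidase signal after 60 min lysis. Read-out: parasite load inhibition, %.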
# MIN6 prolif: MIN6 beta-cell proliferation induction. proliferation, % at 10 µM. MIN6 cells proliferation, ATPlite luminescence, 48 h; cells starved in 0.2% serum; 100% = growth in 10% serum. 330,000 tested, 0.29% active;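 active = compounds whose signal lies at least 3.5 SD above the mean of all wells on their plate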
# TAG inh: reduces triacylglycerol accumulation in H9c2 cells. Nile Red lipid (TAG) fluorescence; cells loaded with 200 µM oleic acid. inhibition, % at 12.5 µM. 230,000 tested, 0.66% active. AID 651582;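 active = pattern-corrected inhibition of lipid staining of at least 50% with the nuclear-stain viability signal not falling by more than 50%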
# NR1D1 modulator: Rev-erb alpha (human) modulation; Rev-erbα–FITC-DNA binding, fluorescence polarization, 90 min; activity, % at 10 µM; P20393; 370,000 tested, 0.79% active;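 active = activity above about 14%, limit read from the data; passing the limit was not always enough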
# Target sequence (P20393 whole entry, looked up): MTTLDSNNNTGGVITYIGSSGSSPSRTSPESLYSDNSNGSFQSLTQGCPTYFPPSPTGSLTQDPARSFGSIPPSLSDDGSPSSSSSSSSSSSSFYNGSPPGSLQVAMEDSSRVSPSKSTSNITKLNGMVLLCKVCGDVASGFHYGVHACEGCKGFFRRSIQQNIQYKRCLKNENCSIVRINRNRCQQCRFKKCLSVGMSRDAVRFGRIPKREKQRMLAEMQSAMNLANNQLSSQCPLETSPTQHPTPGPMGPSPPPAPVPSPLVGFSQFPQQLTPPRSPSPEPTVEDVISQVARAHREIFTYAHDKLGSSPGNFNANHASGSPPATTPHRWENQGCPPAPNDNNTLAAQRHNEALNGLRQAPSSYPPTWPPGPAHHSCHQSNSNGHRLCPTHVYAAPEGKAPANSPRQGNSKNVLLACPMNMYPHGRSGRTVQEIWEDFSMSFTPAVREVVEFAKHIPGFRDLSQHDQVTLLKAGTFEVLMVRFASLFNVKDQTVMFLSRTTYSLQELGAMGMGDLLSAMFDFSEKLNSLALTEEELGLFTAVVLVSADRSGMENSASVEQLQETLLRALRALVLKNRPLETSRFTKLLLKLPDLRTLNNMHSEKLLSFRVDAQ
# iPSC survival up: increases survival of single human iPS cells; 360,000 tested, 0.044% active; hiPSC single-cell survival, ATPlite luminescence; 100% = ROCK inhibitor wells, 0% = DMSO; survival enhancement, % at 20 µM; in the data active = survival enhancement above about 18%;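 note: cells exposed to compounds for 16 hours before the ATP read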
# PG9 Ab binder: small molecules binding HIV-1 gp120 antibody PG9; AID 624416; TR-FRET gp120-PG9 antibody binding; inhibition, % at 6.7 µM; 360,000 tested, 0.43% active; in the data active = inhibition above about 8.5%
# Numbers stand for hits; – = inactive; ? = inconclusive; · = no result given; ! = repeats disagree.
SMILES,T cruzi repl,MIN6 prolif,TAG inh,NR1D1 modulator,iPSC survival up,PG9 Ab binder
CC(C)(C)n1nnnc1C(c1cccs1)N(Cc1ccc(Cl)cc1)CC1CCCO1 (centres undefined),58,–,–,–,–,–
COc1ccc(Nc2c(C)cccc2C)cc1,–,–,–,–,–,–
COc1c(C)cc(C(=O)C2CCCN(C(=O)c3cc(C)n(C)n3)C2)cc1C (centres undefined),–,–,·,–,–,–
COc1ccc(-c2cc(C(=O)NCC3CCCO3)c3cc(C)ccc3n2)cc1 (centres undefined),–,–,–,–,–,–
CC(C)Cc1ccc(CN2CCCC(NC(=O)c3cnc4ccccn4c3=O)C2)cc1 (centres undefined),55,–,·,–,–,–
CCOc1ccc(C(c2c(NC(=O)c3ccccc3)sc(C)c2C)N2CCN(CCO)CC2)cc1 (centres undefined),–,–,·,–,–,–
Cc1cc(/C=N/NC(N)=S)c(C)n1-c1cccc(Cl)c1,73.3,–,–,–,–,–
O=C(Nc1ccc(N2CCCCC2)c(Cl)c1)c1ccc(N2CCOCC2)c([N+](=O)[O-])c1,62,–,·,–,–,–
O=C(Nc1ccccc1)Nc1ccncc1,–,–,–,–,–,–
COc1ccc2nc(NCc3ccccc3)[nH]c2c1,–,–,·,–,–,–
CCN(CC)CCN(C(=O)C1=COCCO1)c1nc2ccc(C)cc2s1,59,–,–,–,–,–
C=C(C)CSc1nc2sc3c(c2c(=O)n1-c1ccccc1)CCN(C)C3,55,–,·,–,–,–
Cc1[nH]n2c(=O)cc(C(C)C)nc2c1-c1ccccc1,–,–,·,–,–,–
CCOC(=O)c1c(NC(=O)Cc2cccs2)sc(C(=O)NC2CCCC2)c1C,–,–,–,–,–,–
Cc1cc(NC(=O)c2ccccc2)nc2c1c(=O)oc1ccccc12,–,–,–,–,–,–
Cn1c(=O)[nH]c(=O)c2c1nc1n2CCN1Cc1ccccc1,–,–,·,–,–,–
COc1cc(C(=O)Oc2ccccc2/C=N/NC(=O)c2ccc(C)c(Cl)c2)cc(OC)c1OC,55,–,·,–,–,–
CCOc1cc(/C=C2\SC(=O)N=C2N)ccc1O,–,0.0,·,–,–,–
CCOC(=O)NC1CCc2cc(OC)c(OC)c(OC)c2-c2ccc(SC)c(=O)cc21 (centres undefined),·,·,–,–,–,–
CC(C)N(Cc1nc(-c2ccc(Cl)cc2)no1)C(=O)CN(C)S(=O)(=O)c1ccc(Cl)cc1,55.6,–,·,–,–,·
COc1ccccc1-n1cc(-c2ccc(Br)cc2)[nH]c1=S,–,–,·,–,–,–
CCC(C)(C)n1nnnc1C(c1cccnc1)N1CCC(Cc2ccccc2)CC1 (centres undefined),64,–,–,–,–,–
C/C(=N\NC(N)=S)C1=CCC2C3CC[C@H]4CC(O)CC[C@]4(C)C3CC[C@]12C (some centres undefined),60,–,·,–,–,–
COc1ccc(CNC(=O)c2ccc(Cn3nc(C)c([N+](=O)[O-])c3C)o2)cc1,–,–,–,–,–,–
COc1ccc(-c2nc3c(c(=O)[nH]c(=O)n3Cc3ccccc3)n2Cc2ccccc2)cc1,61.1,–,·,–,–,–
SMILES,T cruzi repl,MIN6 prolif,TAG inh,NR1D1 modulator,iPSC survival up,PG9 Ab binder
Cc1cc(C)c2sc(N(CCCN(C)C)C(=O)c3ccc(S(=O)(=O)N(C)C4CCCCC4)cc3)nc2c1,55.4,–,–,–,–,–
CCCCN1C(=O)Cc2c1nc(N)c1c(N)nc(N(CCC)CCC)c(C#N)c21,74,·,–,–,–,–
COc1ccc(NC(=S)N(CCc2ccc(OC)c(OC)c2)Cc2ccccn2)cc1,–,–,–,–,–,–
COc1ccc(-c2cc(C#N)nc(Cl)n2)cc1,–,–,–,–,–,–
CCOC(=O)N1CCC(n2c(SCC(=O)Nc3ccccc3OC)nc3ccccc3c2=O)CC1,56,–,–,–,–,–
CCOC(=O)c1nnn(-c2nonc2-n2cccc2)c1CN1CCCCC1,–,–,·,–,–,–
Cc1c(C#N)c(NC(=O)CCl)n(Cc2ccccc2)c1C,?,–,–,–,–,–
Cc1ccc(C(=O)Nc2nc(-c3ccccc3)c(-c3ccccc3)o2)cc1,59,–,·,–,–,–
